# Assay results as given in ChEMBL document CHEMBL5649168, “Discovery of a selective catalytic p300/CBP inhibitor that targets lineage-specific tumours” (Nature, 2017).
# Activity calls are given as the source filed them. No cut-off for these calls is given here.
# Key:
# [1] = Anti-tumor activity against human LuCaP-77 CR cell xenografted in SCID mouse assessed as tumor growth inhibition administered for 21 days relative to control; assay type: functional; conditions: time 21 day
# CREB-binding protein = CREB-binding protein (Homo sapiens, UniProt Q92793); assay: Inhibition of CBP in human 22Rv1 cells at 3 uM incubated for 24 hrs by Western blotting analysis; assay type: cell-based
# [2] = biological target: Bromodomain-containing protein 3 (Homo sapiens, UniProt Q15059); assay: Inhibition of BRD3 (unknown origin)
# Chain of Bromodomain-containing protein 3 (Q15059 whole entry): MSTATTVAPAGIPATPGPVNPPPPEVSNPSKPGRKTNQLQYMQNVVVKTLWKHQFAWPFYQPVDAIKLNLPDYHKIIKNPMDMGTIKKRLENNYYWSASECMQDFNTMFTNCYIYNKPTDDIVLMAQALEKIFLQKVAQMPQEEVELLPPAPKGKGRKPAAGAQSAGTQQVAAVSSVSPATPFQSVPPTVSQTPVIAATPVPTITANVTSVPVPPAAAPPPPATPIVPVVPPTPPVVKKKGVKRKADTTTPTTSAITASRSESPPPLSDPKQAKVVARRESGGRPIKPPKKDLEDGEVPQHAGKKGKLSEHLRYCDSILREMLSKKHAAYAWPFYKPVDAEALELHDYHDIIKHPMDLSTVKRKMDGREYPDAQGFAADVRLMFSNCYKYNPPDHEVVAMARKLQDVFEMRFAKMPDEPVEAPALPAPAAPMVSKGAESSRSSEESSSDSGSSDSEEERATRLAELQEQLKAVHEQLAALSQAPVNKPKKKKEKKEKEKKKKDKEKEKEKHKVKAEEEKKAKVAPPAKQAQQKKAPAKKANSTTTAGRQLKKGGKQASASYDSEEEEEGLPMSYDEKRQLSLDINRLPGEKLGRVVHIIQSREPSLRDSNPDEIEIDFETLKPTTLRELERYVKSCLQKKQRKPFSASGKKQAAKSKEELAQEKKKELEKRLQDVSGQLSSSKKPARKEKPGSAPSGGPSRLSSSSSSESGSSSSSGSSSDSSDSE
# [3] = biological target: ALK tyrosine kinase receptor (Homo sapiens, UniProt Q9UM73); assay: Inhibition of ALK (unknown origin)
# [4] = biological target: Serine/threonine-protein kinase B-raf (Homo sapiens, UniProt P15056); assay: Inhibition of B-Raf (unknown origin)
# Chain of Serine/threonine-protein kinase B-raf (P15056 whole entry): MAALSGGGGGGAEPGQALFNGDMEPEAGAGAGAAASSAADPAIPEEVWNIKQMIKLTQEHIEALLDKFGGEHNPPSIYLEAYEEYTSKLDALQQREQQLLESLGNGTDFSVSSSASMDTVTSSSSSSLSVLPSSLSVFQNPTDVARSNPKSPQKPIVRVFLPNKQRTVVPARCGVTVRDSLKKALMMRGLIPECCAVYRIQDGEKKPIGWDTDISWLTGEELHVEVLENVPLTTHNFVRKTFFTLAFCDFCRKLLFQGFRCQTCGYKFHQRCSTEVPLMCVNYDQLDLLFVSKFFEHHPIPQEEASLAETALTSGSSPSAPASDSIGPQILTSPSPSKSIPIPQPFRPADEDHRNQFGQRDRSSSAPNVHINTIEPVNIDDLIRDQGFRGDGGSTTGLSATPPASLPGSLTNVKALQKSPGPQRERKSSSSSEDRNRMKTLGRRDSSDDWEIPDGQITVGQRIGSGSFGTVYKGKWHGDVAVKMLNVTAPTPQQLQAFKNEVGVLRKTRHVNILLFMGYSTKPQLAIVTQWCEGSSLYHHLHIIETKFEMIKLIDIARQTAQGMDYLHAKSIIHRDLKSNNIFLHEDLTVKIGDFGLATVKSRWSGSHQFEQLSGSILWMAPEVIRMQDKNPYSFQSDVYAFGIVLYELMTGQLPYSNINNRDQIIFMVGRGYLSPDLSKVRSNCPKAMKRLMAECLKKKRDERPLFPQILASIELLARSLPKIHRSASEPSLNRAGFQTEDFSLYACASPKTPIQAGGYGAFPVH
# [5] = biological target: Calcium/calmodulin-dependent protein kinase type 1D (Homo sapiens, UniProt Q8IU85); assay: Inhibition of CAMK1D (unknown origin)
# Chain of Calcium/calmodulin-dependent protein kinase type 1D (Q8IU85 whole entry, canonical isoform): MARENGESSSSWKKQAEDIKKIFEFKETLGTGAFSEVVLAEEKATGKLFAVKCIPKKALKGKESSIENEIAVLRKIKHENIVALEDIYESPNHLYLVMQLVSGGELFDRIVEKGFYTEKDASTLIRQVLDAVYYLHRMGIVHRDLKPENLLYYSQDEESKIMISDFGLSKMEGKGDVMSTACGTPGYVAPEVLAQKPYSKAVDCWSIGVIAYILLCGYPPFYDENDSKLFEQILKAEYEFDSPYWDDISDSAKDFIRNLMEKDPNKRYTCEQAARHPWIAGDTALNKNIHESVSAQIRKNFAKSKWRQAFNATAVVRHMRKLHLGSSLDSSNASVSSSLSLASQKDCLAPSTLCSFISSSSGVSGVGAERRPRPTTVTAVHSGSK
# [6] = biological target: Casein kinase I isoform alpha (Homo sapiens, UniProt P48729); assay: Inhibition of Ck1alpha1 (unknown origin)
# Chain of Casein kinase I isoform alpha (P48729 whole entry, canonical isoform): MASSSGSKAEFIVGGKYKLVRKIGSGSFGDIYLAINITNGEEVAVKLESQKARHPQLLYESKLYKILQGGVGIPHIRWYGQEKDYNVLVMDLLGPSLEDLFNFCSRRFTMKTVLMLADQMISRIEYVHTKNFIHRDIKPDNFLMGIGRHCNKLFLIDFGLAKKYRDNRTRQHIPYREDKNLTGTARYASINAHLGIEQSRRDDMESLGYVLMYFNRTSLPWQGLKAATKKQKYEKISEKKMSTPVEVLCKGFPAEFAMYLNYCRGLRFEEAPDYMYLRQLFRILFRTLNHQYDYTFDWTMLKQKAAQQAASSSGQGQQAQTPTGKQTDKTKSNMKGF
# [7] = biological target: Dual specificity tyrosine-phosphorylation-regulated kinase 1B (Homo sapiens, UniProt Q9Y463); assay: Inhibition of DYRK1B (unknown origin)
# [8] = biological target: Dual specificity tyrosine-phosphorylation-regulated kinase 1A (Homo sapiens, UniProt Q13627); assay: Inhibition of Dyrk1A (unknown origin)
# [9] = biological target: Epidermal growth factor receptor (Homo sapiens, UniProt P00533); assay: Inhibition of EGFR (unknown origin)
# Chain of Epidermal growth factor receptor (P00533 whole entry): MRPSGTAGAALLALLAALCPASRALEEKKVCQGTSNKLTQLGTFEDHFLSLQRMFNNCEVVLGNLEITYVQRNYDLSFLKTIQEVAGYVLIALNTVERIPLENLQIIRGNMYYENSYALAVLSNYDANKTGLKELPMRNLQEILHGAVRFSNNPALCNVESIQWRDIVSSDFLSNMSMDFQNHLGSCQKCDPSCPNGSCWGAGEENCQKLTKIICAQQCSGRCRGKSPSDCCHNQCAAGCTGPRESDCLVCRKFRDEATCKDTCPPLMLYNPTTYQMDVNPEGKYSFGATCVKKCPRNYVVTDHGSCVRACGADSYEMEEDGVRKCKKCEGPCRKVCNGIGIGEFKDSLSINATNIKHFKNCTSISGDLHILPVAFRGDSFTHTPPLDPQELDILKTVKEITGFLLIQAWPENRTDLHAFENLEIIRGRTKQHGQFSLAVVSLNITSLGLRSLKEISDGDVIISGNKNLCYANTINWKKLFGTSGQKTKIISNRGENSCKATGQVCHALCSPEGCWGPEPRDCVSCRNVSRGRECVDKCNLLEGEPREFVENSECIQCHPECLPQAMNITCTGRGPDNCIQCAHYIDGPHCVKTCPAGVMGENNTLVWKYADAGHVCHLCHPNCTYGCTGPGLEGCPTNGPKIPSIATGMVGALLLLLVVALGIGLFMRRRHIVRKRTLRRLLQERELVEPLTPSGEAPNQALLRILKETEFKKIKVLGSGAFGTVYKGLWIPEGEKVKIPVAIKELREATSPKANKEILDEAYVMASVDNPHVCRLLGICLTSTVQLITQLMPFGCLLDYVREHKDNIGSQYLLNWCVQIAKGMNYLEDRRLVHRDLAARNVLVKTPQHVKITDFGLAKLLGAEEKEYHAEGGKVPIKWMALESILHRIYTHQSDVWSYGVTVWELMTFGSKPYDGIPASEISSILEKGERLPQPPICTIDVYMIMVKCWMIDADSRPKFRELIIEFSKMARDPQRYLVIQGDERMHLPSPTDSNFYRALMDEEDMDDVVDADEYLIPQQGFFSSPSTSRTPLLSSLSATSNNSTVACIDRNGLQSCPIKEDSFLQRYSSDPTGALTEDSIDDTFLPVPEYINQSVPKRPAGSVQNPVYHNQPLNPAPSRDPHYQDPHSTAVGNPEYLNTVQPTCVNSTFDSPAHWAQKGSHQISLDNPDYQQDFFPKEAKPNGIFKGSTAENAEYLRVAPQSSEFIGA
# [10] = biological target: Protein kinase C zeta type (Homo sapiens, UniProt Q05513); assay: Inhibition of PKCzeta (unknown origin)
# Chain of Protein kinase C zeta type (Q05513 whole entry): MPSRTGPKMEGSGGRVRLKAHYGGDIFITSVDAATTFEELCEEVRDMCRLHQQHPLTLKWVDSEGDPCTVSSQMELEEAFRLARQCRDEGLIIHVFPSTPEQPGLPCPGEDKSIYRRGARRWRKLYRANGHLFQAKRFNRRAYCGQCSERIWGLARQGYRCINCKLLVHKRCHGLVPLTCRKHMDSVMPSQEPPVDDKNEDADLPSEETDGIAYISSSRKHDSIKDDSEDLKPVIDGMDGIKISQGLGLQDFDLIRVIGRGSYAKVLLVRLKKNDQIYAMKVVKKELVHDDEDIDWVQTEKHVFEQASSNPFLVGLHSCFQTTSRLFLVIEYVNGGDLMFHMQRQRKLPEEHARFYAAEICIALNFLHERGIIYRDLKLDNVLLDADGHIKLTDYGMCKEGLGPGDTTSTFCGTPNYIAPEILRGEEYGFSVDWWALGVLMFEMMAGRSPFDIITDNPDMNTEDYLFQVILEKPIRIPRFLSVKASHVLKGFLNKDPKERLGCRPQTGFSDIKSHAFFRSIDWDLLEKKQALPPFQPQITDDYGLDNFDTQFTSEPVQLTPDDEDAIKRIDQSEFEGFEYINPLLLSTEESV
# [11] = biological target: Serine/threonine-protein kinase Sgk1 (Homo sapiens, UniProt O00141); assay: Inhibition of SGK1 (unknown origin)
# Chain of Serine/threonine-protein kinase Sgk1 (O00141 whole entry): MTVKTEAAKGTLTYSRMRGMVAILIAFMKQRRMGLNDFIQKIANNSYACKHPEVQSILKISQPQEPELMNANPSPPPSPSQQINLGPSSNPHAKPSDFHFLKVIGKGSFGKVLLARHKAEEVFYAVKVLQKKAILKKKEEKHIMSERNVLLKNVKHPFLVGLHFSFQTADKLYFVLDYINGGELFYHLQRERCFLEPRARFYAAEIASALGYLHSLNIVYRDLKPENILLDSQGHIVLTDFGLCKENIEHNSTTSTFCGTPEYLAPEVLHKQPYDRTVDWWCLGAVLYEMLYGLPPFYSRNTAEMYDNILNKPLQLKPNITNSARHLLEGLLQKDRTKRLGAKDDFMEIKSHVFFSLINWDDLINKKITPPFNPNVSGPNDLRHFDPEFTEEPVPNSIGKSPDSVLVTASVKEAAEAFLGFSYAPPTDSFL
# [12] = biological target: Death-associated protein kinase 3 (Homo sapiens, UniProt O43293); assay: Inhibition of ZIPK (unknown origin)
# Chain of Death-associated protein kinase 3 (O43293 whole entry): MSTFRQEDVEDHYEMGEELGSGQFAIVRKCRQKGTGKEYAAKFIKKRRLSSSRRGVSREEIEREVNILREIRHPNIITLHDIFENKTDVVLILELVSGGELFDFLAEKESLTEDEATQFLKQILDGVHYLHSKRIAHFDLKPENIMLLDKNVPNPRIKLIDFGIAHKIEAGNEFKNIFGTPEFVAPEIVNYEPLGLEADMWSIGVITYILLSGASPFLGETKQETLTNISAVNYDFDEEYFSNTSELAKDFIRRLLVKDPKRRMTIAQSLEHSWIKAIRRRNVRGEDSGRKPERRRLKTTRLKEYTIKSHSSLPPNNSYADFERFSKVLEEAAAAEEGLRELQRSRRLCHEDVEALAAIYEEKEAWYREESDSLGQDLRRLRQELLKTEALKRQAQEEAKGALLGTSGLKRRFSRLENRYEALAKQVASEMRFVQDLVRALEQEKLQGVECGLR
# [13] = biological target: CREB-binding protein/Histone acetyltransferase p300 (Homo sapiens, UniProt Q09472+Q92793); assay: Inhibition of p300/CBP in human 22Rv1 cells assessed as reduction in H3K9Ac level incubated for 24 hrs by Hoechst 33342 staining based high content microscopy analysis; assay type: cell-based
# How it was run: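 Cells received an 8-point half-log dilution series from 10 µM. They were then fixed in 10% formaldehyde (10 min, RT), permeabilised with 0.1% Triton X-100 and blocked with 1% BSA for 1 h. Primary antibodies were applied overnight at 4 °C, followed by Alexa488 anti-rabbit, Alexa555 anti-mouse and Hoechst 33342 for 1 h. Fifteen fields per well were imaged and average mean intensity taken. EC50 came from a sigmoidal fit.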
# NCI-H727 = assay: Antiproliferative activity against human NCI-H727 cells assessed as inhibition of cell viability incubated for 3 to 5 days by Celltiter-Glo luminescent assay; assay type: functional, cell-based
# NCI-H596 = assay: Antiproliferative activity against human NCI-H596 cells assessed as inhibition of cell viability incubated for 3 to 5 days by Celltiter-Glo luminescent assay; assay type: functional, cell-based
# SK-MEL-5 = assay: Antiproliferative activity against human SK-MEL-5 cells assessed as inhibition of cell viability incubated for 3 to 5 days by Celltiter-Glo luminescent assay; assay type: functional, cell-based
# NCI-H1930 = assay: Antiproliferative activity against human NCI-H1930 cells assessed as inhibition of cell viability incubated for 3 to 5 days by Celltiter-Glo luminescent assay; assay type: functional, cell-based
# COR-L47 = assay: Antiproliferative activity against human COR-L47 cells assessed as inhibition of cell viability incubated for 3 to 5 days by Celltiter-Glo luminescent assay; assay type: functional, cell-based
# MDA-MB-453 = assay: Antiproliferative activity against human MDA-MB-453 cells assessed as inhibition of cell viability incubated for 3 to 5 days by Celltiter-Glo luminescent assay; assay type: functional, cell-based
# MDA-MB-157 = assay: Antiproliferative activity against human MDA-MB-157 cells assessed as inhibition of cell viability incubated for 3 to 5 days by Celltiter-Glo luminescent assay; assay type: functional, cell-based
# HCC1599 = assay: Antiproliferative activity against human HCC1599 cells assessed as inhibition of cell viability incubated for 3 to 5 days by Celltiter-Glo luminescent assay; assay type: functional, cell-based
# HCC70 = assay: Antiproliferative activity against human HCC70 cells assessed as inhibition of cell viability incubated for 3 to 5 days by Celltiter-Glo luminescent assay; assay type: functional, cell-based
# Granta-519 = assay: Antiproliferative activity against human Granta-519 cells assessed as inhibition of cell viability incubated for 3 to 5 days by Celltiter-Glo luminescent assay; assay type: functional, cell-based
# KMS-11 = assay: Antiproliferative activity against human KMS-11 cells assessed as inhibition of cell viability incubated for 3 to 5 days by Celltiter-Glo luminescent assay; assay type: functional, cell-based
# BJAB = assay: Antiproliferative activity against human BJAB cells assessed as inhibition of cell viability incubated for 3 to 5 days by Celltiter-Glo luminescent assay; assay type: functional, cell-based
# Toledo = assay: Antiproliferative activity against human Toledo cells assessed as inhibition of cell viability incubated for 3 to 5 days by Celltiter-Glo luminescent assay; assay type: functional, cell-based
# NU-DHL-1 = assay: Antiproliferative activity against human NU-DHL-1 cells assessed as inhibition of cell viability incubated for 3 to 5 days by Celltiter-Glo luminescent assay; assay type: functional, cell-based
# RL = assay: Antiproliferative activity against human RL cells assessed as inhibition of cell viability incubated for 3 to 5 days by Celltiter-Glo luminescent assay; assay type: functional, cell-based
# WSU-NHL = assay: Antiproliferative activity against human WSU-NHL cells assessed as inhibition of cell viability incubated for 3 to 5 days by Celltiter-Glo luminescent assay; assay type: functional, cell-based
# U-2940 = assay: Antiproliferative activity against human U-2940 cells assessed as inhibition of cell viability incubated for 3 to 5 days by Celltiter-Glo luminescent assay; assay type: functional, cell-based
# U2932 = assay: Antiproliferative activity against human U2932 cells assessed as inhibition of cell viability incubated for 3 to 5 days by Celltiter-Glo luminescent assay; assay type: functional, cell-based
# Farage = assay: Antiproliferative activity against human Farage cells assessed as inhibition of cell viability incubated for 3 to 5 days by Celltiter-Glo luminescent assay; assay type: functional, cell-based
# HL-60 = assay: Antiproliferative activity against human HL-60 cells assessed as inhibition of cell viability incubated for 3 to 5 days by Celltiter-Glo luminescent assay; assay type: functional, cell-based
# MOLT-4 = assay: Antiproliferative activity against human MOLT-4 cells assessed as inhibition of cell viability incubated for 3 to 5 days by Celltiter-Glo luminescent assay; assay type: functional, cell-based
# [14] = Tmax in CB17 SCID mouse xenografted with LuCaP-77 CR cell at 50 mg/kg, ip administered for 7 days; assay type: ADME, organism-based; conditions: in vivo, time 7 day
# [15] = Cmax in CB17 SCID mouse xenografted with LuCaP-77 CR cell at 200 mg/kg, ip administered for 7 days; assay type: ADME, organism-based; conditions: in vivo, time 7 day
# [16] = Cmax in CB17 SCID mouse xenografted with LuCaP-77 CR cell at 50 mg/kg, ip administered for 7 days; assay type: ADME, organism-based; conditions: in vivo, time 7 day
# [17] = Ratio of drug concentration in brain to plasma in CB17 SCID mouse xenografted with LuCaP-77 CR cell at 50 mg/kg, po measured after 24 hrs
# Kasumi 1 = assay: cells; conditions: Homo sapiens
structure (smiles),measurement,setting,value
CNC(=O)Nc1ccc2c(c1)CC[C@@]21OC(=O)N(CC(=O)N(Cc2ccc(F)cc2)[C@@H](C)C(F)(F)F)C1=O [A-485],TGI,[1],54%
same,inhibition,CREB-binding protein,inactive
same,IC50,[2],> 10 µM
same,IC50,[3],> 10 µM
same,IC50,[4],> 10 µM
same,IC50,[5],> 10 µM
same,IC50,[6],> 10 µM
same,IC50,[7],> 10 µM
same,IC50,[8],> 10 µM
same,IC50,[9],> 10 µM
same,IC50,[10],> 10 µM
same,IC50,[11],> 10 µM
same,IC50,[12],> 10 µM
same,INH,[13],> 10 µM
same,EC50,NCI-H727,6.63 µM
same,EC50,NCI-H596,> 10 µM
same,EC50,SK-MEL-5,0.91 µM
same,EC50,NCI-H1930,> 10 µM
same,EC50,COR-L47,> 10 µM
same,EC50,MDA-MB-453,1.87 µM
same,EC50,MDA-MB-157,4.59 µM
same,EC50,HCC1599,4.85 µM
same,EC50,HCC70,> 10 µM
same,EC50,Granta-519,3.28 µM
same,EC50,KMS-11,0.24 µM
same,EC50,BJAB,0.28 µM
same,EC50,Toledo,0.49 µM
same,EC50,NU-DHL-1,0.53 µM
same,EC50,RL,1.05 µM
same,EC50,WSU-NHL,1.06 µM
same,EC50,U-2940,1.33 µM
same,EC50,U2932,2.46 µM
same,EC50,Farage,> 10 µM
same,EC50,HL-60,> 10 µM
same,EC50,MOLT-4,> 10 µM
same,Tmax,[14],3 h
same,Cmax,[15],242 µg/mL
same,Cmax,[16],14.7 µg/mL
same,Kp at 24 h,[17],0.097
same,EC50,Kasumi 1,0.29 µM
